Results published in ChEMBL document CHEMBL1914408, “Synthesis and biological evaluation of hydroxylated 3-phenylcoumarins as antioxidants and antiproliferative agents” (Bioorg Med Chem Lett, 2011).
Activity calls are given as the source filed them. The rule behind the calls is not given here.

Tests used:
[1] = tested on: HL-60; assay: Antiproliferative activity against human HL60 cells after 48 hrs by MTT assay relative to resveratrol; format: functional
[2] = tested on: HL-60; assay: Antiproliferative activity against human HL60 cells after 48 hrs by MTT assay; format: functional, cell-based; conditions: HL-60, 48 h
In short: (§1)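 MTT proliferation assay in HL-60 and A549 cells; IC50 taken as concentration giving 50% inhibition of cell proliferation, reported as mean ± SD of three determinations.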

[3] = tested on: A549; assay: Cell cycle arrest in human A549 cells assessed as accumulation at G0/G1 phase at 15 uM after 24 hrs using propidium iodide staining by flow cytometric analysis (reference value: 70.68 %); format: functional
[4] = tested on: A549; assay: Induction of early apoptosis in human A549 cells assessed as reduction of living cells after 24 hrs by Hoechst-33258/propodium iodide staining based fluorescence microscopy; format: functional, cell-based
In short: (§2)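 A549 cells treated with culture medium or 5, 10 and 15 µM compound for 24 h, then nuclear-stained with Hoechst 33258/propidium iodide and viewed by fluorescence microscopy (200×). Living cells scored as smooth blue nuclei; early apoptotic cells as blue with bright specks of condensed chromatin. Representative of three separate experiments.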

[5] = tested on: A549; assay: Cell cycle arrest in human A549 cells assessed as accumulation at G2/M phase at 15 uM after 24 hrs using propidium iodide staining by flow cytometric analysis (reference value: 8.16 %); format: functional
[6] = tested on: A549; assay: Cell cycle arrest in human A549 cells assessed as accumulation at S phase at 10 uM after 24 hrs using propidium iodide staining by flow cytometric analysis (reference value: 21.16 %); format: functional
[7] = tested on: A549; assay: Cell cycle arrest in human A549 cells assessed as accumulation at G0/G1 phase at 30 uM after 24 hrs using propidium iodide staining by flow cytometric analysis (reference value: 70.68 %); format: functional
[8] = tested on: A549; assay: Cell cycle arrest in human A549 cells assessed as accumulation at S phase at 15 uM after 24 hrs using propidium iodide staining by flow cytometric analysis (reference value: 21.16 %); format: functional
[9] = tested on: A549; assay: Cell cycle arrest in human A549 cells assessed as accumulation at S phase at 40 uM after 24 hrs using propidium iodide staining by flow cytometric analysis (reference value: 21.16 %); format: functional
[10] = tested on: A549; assay: Cell cycle arrest in human A549 cells assessed as accumulation at G2/M phase at 10 uM after 24 hrs using propidium iodide staining by flow cytometric analysis (reference value: 8.16 %); format: functional
[11] = tested on: A549; assay: Cell cycle arrest in human A549 cells assessed as accumulation at G2/M phase at 30 uM after 24 hrs using propidium iodide staining by flow cytometric analysis (reference value: 8.16 %); format: functional
[12] = tested on: A549; assay: Cell cycle arrest in human A549 cells assessed as accumulation at G0/G1 phase at 20 uM after 24 hrs using propidium iodide staining by flow cytometric analysis (reference value: 70.68 %); format: functional
[13] = Antioxidant activity assessed as protection against […]-induced pBR322 DNA strand breakage at 20 uM after 1 hr using ethidium bromide staining by agarose gel electrophoresis analysis; format: functional
In short: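 Supercoiled plasmid pBR322 DNA (100 ng/25 µl) incubated with 10 mM AAPH plus 20 µM test compound in 10 mM PBS, pH 7.4, 37 °C, 1 h; strand breakage (supercoiled vs open circular/linear forms) read by agarose gel electrophoresis. Controls: DNA alone (native) and DNA with AAPH.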

[14] = tested on: A549; assay: Induction of apoptosis in human A549 cells assessed as changes in cell morphology after 24 hrs by Hoechst-33258/propodium iodide staining based fluorescence microscopy; format: functional; in short: as §2
[15] = tested on: A549; assay: Antiproliferative activity against human A549 cells after 72 hrs by MTT assay relative to resveratrol; format: functional
[16] = tested on: A549; assay: Cell cycle arrest in human A549 cells assessed as accumulation at G2/M phase at 20 uM after 24 hrs using propidium iodide staining by flow cytometric analysis (reference value: 8.16 %); format: functional
[17] = tested on: A549; assay: Cell cycle arrest in human A549 cells assessed as accumulation at G0/G1 phase at 10 uM after 24 hrs using propidium iodide staining by flow cytometric analysis (reference value: 70.68 %); format: functional
[18] = tested on: A549; assay: Cell cycle arrest in human A549 cells assessed as accumulation at G2/M phase at 40 uM after 24 hrs using propidium iodide staining by flow cytometric analysis (reference value: 8.16 %); format: functional
[19] = tested on: A549; assay: Induction of apoptosis in human A549 cells assessed as condensed chromatin after 24 hrs by Hoechst-33258/propodium iodide staining based fluorescence microscopy; format: functional, cell-based; in short: as §2
[20] = tested on: A549; assay: Cell cycle arrest in human A549 cells assessed as accumulation at S phase at 30 uM after 24 hrs using propidium iodide staining by flow cytometric analysis (reference value: 21.16 %); format: functional
[21] = tested on: A549; assay: Antiproliferative activity against human A549 cells after 72 hrs by MTT assay; format: functional, cell-based; conditions: A549, 72 h; in short: as §1
[22] = tested on: A549; assay: Cell cycle arrest in human A549 cells assessed as accumulation at G0/G1 phase at 40 uM after 24 hrs using propidium iodide staining by flow cytometric analysis (reference value: 70.68 %); format: functional
[23] = tested on: A549; assay: Cell cycle arrest in human A549 cells assessed as accumulation at S phase at 20 uM after 24 hrs using propidium iodide staining by flow cytometric analysis (reference value: 21.16 %); format: functional

Structure (SMILES)	IC50 [2] [µM]	IC50 [21] [µM]	Activity [13]	also measured
COc1cc2cc(-c3cc(OC)c(OC)c(OC)c3)c(=O)oc2c(OC)c1O	72.2	> 200	Active	–
O=c1oc2cc(O)c(O)cc2cc1-c1ccc(O)c(O)c1	22.1	48.8	Active	–
O=c1oc2cc(O)c(O)cc2cc1-c1ccccc1	14	27	Active	–
COc1cc(-c2cc3cc(O)c(O)cc3oc2=O)ccc1O	–	43.4	–	–
O=c1oc2cc(O)ccc2cc1-c1cc(O)cc(O)c1	127	> 200	–	–
O=c1oc2cc(O)c(O)cc2cc1-c1ccc(O)cc1	25	42.5	Active	–
O=c1oc2ccccc2cc1-c1ccc(O)cc1	> 200	> 200	–	–
COc1cc(-c2cc3ccc(O)cc3oc2=O)ccc1O	91.7	> 200	Active	–
COc1cc(-c2cc3cc(OC)c(O)cc3oc2=O)ccc1O	24.3	21.4	Active	–
O=c1oc2cc(O)ccc2cc1-c1ccc(O)c(O)c1	42.1	85	–	–

Now from value to molecule, other results behind:

IC50 [2] [µM]	IC50 [21] [µM]	Structure (SMILES)	Activity [13]	also measured
5.2	7.5	COc1cc2cc(-c3ccc(O)cc3)c(=O)oc2cc1O	inactive	fold change (FC) [1]: 7; Activity [3]: 34.49%; Activity [4]: Dose-dependent effect; Activity [5]: 40.65%; Activity [6]: 11.95%; Activity [7]: 9.62%; Activity [8]: 19.86%; Activity [9]: 8.86%; Activity [10]: 16.6%; Activity [11]: 80.95%; Activity [12]: 11.82%; Activity [14]: Dose-dependent effect; fold change (FC) [15]: 16; Activity [16]: 70.08%; Activity [17]: 71.45%; Activity [18]: 84.03%; Activity [19]: Dose-dependent effect; Activity [20]: 9.43%; Activity [22]: 7.11%; Activity [23]: 18.1%
25.1	45.8	COc1cc2cc(-c3ccc(O)cc3)c(=O)oc2c(OC)c1O	Active	–
> 200	> 200	O=c1oc2cc(O)ccc2cc1-c1ccccc1	–	–
> 200	> 200	O=c1oc2cc(O)ccc2cc1-c1ccc(O)cc1	Active	–
–	120	Oc1ccc(/C=C/c2cc(O)cc(O)c2)cc1 [RESVERATROL]	–	–
